Data reported in ChEMBL document CHEMBL3046821, “Phospholipase A2 inhibitors synthesized by two entomopathogenic bacteria, Xenorhabdus nematophila and Photorhabdus temperata subsp. temperata” (Appl Environ Microbiol, 2012).
≈ marks a conversion by molar mass, not a printed value. Calls of active or inactive are those of the source. The calls are words filed in the database; no cut-off is given here. Residues, ends and D or L forms follow the SMILES beside them.

Key:
[1] = (§1) Inhibition of PLA2 in hemocytes of Spodoptera exigua fifth-instar larvae using pyrene-labeled phospholipid substrate by spectrofluorometry; format: cell-based; conditions: read-out: I50
In short: (§2)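 PLA2 from fifth-instar S. exigua hemocytes: hemolymph spun 500 × g 10 min, hemocytes sonicated in PBS, 12,500 × g 10 min 4°C supernatant. Enzyme (10 μg) preincubated with 10 μl sample, 25°C, 10 min; pyrene-labeled phosphatidylcholine substrate added with BSA and CaCl2 in PBS pH 7.4; residual activity by fluorescence, ex 348/em 390 nm. Triplicate independent samplings; I50 derived.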

[2] = test system: Spodoptera exigua; assay: as §1; format: cell-based; in short: as §2
[3] = test system: Spodoptera exigua; assay: Inhibition of immune responses in Spodoptera exigua fifth-instar larvae assessed as inhibition of hemocytic nodulation in response to Escherichia coli challenge by stereomicroscopy; format: functional, organism-based; conditions: read-out: I50
In short: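 Fifth-instar S. exigua injected with E. coli (3.2 × 10^4 cells) mixed with compound in 10 μl; after 8 h at 25°C melanized nodules counted under stereomicroscope at ×50. Three replicates; I50 derived.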

[4] = test system: Plutella xylostella; assay: Potentiation of 1000 ppm Bacillus thuringiensis-induced pathogenicity against Plutella xylostella (diamondback moth) fourth-instar larvae at 10000 ppm measured 48 hr post compound treatment; format: functional, organism-based
In short: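 P. xylostella larvae fed Chinese cabbage pieces (1 cm2) dipped 5 min in test solutions together with commercial B. thuringiensis subsp. kurstaki, briefly dried in dark. Mortality at 48 h, with dead meaning no coordinated movement on probing; 10 larvae per replicate, three replicates; arcsine-square-root transformed, LSD test.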

[5] = test system: Plutella xylostella; assay: Insecticidal activity against Plutella xylostella (diamondback moth) fourth-instar larvae fed on cabbage leaves soaked in compound solutions measured 48 hr post compound treatment by leaf-dipping method; format: functional
In short: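 Leaf-dip feeding assay: Chinese cabbage pieces (1 cm2) soaked 5 min in test solutions at predetermined concentrations, briefly dried in the dark, then fed to P. xylostella larvae (field-origin colony reared on cabbage at 25 ± 1°C, 16:8 h light:dark). Three replicates of 10 larvae per dose. Mortality scored at 48 h; dead = no coordinated movement when prodded. Dose-mortality curves give LC50.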

[6] = test system: Phenoloxidase (Spodoptera exigua); assay: Inhibition of phenoloxidase activity in hemolymph of Spodoptera exigua fifth-instar larvae using DOPA substrate

Row | SMILES | IC50 [1] | inhibition [2] | IC50 [3] | Activity [4] | LC50 [5] | inhibition [6]
1 | O=C1N[C@@H](Cc2ccc(O)cc2)C(=O)N2CCC[C@@H]12 | 47.8 µM | Dose-dependent effect | 37.7 µM | Active | 5950 µg/mL (≈ 22.9 mM) | 
2 | CC(=O)N[C@@H](Cc1ccccc1)C(=O)NCC(=O)N[C@H](C(=O)O)C(C)C (Ac-Phe-Gly-Val-OH) | 428 µM | Dose-dependent effect | 423 µM | Active | 8350 µg/mL (≈ 23 mM) | Dose-dependent effect
3 | O=C(O)[C@H](Cc1ccc(O)cc1)NC(=O)[C@@H]1CCCN1 (H-Pro-Tyr-OH) | 522 µM | Dose-dependent effect | 473 µM | Active | 7690 µg/mL (≈ 27.6 mM) | Dose-dependent effect
4 | CC(=O)/C=C/c1ccccc1 [BUTENONE] |  | Dose-dependent effect |  | Active |  | 
5 | O=C(O)CCc1ccc(O)cc1 [HYDROXYPHENYL PROPIONIC ACID] | 49.5 µM | Dose-dependent effect | 58.7 µM | Active | 6640 µg/mL (≈ 40 mM) | Dose-dependent effect
6 | c1ccc2[nH]ccc2c1 [INDOLE] | 64.9 µM | Dose-dependent effect | 52.9 µM | Active | 6270 µg/mL (≈ 53.6 mM) | 
7 | O=C1Cc2ccccc2N1 [OXINDOLE] | 46.2 µM | Dose-dependent effect | 32.3 µM | Active | 4830 µg/mL (≈ 36.3 mM) | Dose-dependent effect
